Source: ChEMBL document CHEMBL4616671, “Identification of N-Phenyl-7H-pyrrolo[2,3-d]pyrimidin-4-amine Derivatives as Novel, Potent, and Selective NF-κB Inducing Kinase (NIK) Inhibitors for the Treatment of Psoriasis” (J Med Chem, 2020)
Active and inactive are the calls of the source. No cut-off for these calls is given here.

Key:
T-cell = test: Antiinflammatory activity in mouse T cells assessed as inhibition of conA-induced induced T cell proliferation at 0.4 uM incubated for 48 hrs by CCK8 assay relative to control; format: functional
[1] = AUC (0 to infinity) in Sprague-Dawley rat at 1 mg/kg, iv administered as single bolus dose by LC-MS/MS analysis; format: ADME, organism-based; parameters: dose 1 mg/kg, time infinity, route intravenous; settings: in vivo
In short: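 Single IV bolus in SD rats, 3 per group, in DMSO:PEG200:saline 20:20:60 (v/v/v), 0.2 mg/mL. Plasma protein-precipitated with ACN containing internal standards, then quantified by LC-MS/MS. AUC0-∞ from concentration-time profiles by linear trapezoidal rule, noncompartmental analysis. Mean ± SD of three rats.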

[2] = Intrinsic clearance in monkey liver microsomes assessed as per mg of protein incubated for 10 mins followed by potassium phosphate buffer addition and measured after 5 to 60 mins by LC-MS/MS analysis; format: ADME, Macaca mulatta, Microsome; settings: rhesus monkey, read-out: CLH
In short: (§1)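 Rat, dog, monkey or human liver microsomes pre-incubated with compound at 37 °C for 10 min; reaction started after pre-warming and stopped at 5, 15, 30, 60 min with chilled quench containing tolbutamide and labetalol. No-cofactor control in 100 mM potassium phosphate for 60 min. LC-MS/MS analysis; first-order fit: k = −slope, T1/2 = 0.693/k, CLint = k/microsomal protein concentration.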

Mus musculus = test: Suppression of IMQ-induced psoriasis in C57 mouse assessed as reduction in spleen index at 120 mg/kg, ig administered once daily starting from day 3 post IMQ-challenge and measured 2 days post-last dose of IMQ; format: functional, organism-based
In short: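 IMQ-induced C57 mice (5% cream daily 7 days; i.g. daily from day 3 at the stated dose, n = 6). Spleen weighed per mouse at end of study.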

[3] = Half life in Sprague-Dawley rat at 10 mg/kg, po administered via gavage by LC-MS/MS analysis; format: ADME, organism-based; settings: in vivo
[4] = Intrinsic clearance in rat liver microsomes assessed as per mg of protein incubated for 10 mins followed by potassium phosphate buffer addition and measured after 5 to 60 mins by LC-MS/MS analysis; format: ADME, Microsome; settings: read-out: CLH; in short: as §1

AUC(0-inf) [1]: 419 ng·h/mL
microsomal CLint [2]: 76.8 µL/min/mg
half-life [3]: 1.39 h
microsomal CLint [4]: 45 µL/min/mg
SMILES: CC(O)(C#Cc1ccc(N2CCOCC2)c(Nc2ncnc3[nH]ccc23)c1)c1nccs1 (racemic)
inhibition at 0.4 µM (T-cell): 36%
inhibition (Mus musculus): Active
